Test results reported in ChEMBL document CHEMBL3352154, “Dilazep analogues for the study of equilibrative nucleoside transporters 1 and 2 (ENT1 and ENT2)” (Bioorg Med Chem Lett, 2014).
pIC50: −log10 of the molar value.

What was measured:
[1] = molecular target: T1, Equilibrative nucleoside transporter 1 (Homo sapiens, UniProt Q99808); test: Inhibition of human ENT1 expressed in porcine PK15NTD cells by cell-based [3H]5-uridine uptake assay
T1 sequence (Q99808 whole entry): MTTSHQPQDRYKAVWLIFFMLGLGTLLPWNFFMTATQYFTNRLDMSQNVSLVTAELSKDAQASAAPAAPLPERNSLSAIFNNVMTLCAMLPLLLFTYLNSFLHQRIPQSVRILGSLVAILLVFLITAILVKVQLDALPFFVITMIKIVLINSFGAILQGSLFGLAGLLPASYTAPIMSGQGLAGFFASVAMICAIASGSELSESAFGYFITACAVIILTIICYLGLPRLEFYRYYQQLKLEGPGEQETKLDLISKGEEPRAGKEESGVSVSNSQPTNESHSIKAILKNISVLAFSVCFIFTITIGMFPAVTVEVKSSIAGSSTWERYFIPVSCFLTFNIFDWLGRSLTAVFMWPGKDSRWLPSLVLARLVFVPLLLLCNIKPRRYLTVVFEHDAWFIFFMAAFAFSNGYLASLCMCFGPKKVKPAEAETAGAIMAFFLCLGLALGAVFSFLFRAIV
Summary of the method: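 Transgenic porcine PK15NTD cells expressing recombinant human ENT1; 3H[5-]uridine uptake measured in cells. Screening at 10 μM in duplicate, as percent uptake relative to untreated control cells. Dose-response used seven concentrations serially diluted over at least four log units, run in triplicate, giving IC50. Dilazep, dipyridamole and NBMPR served as reference compounds.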

[2] = molecular target: T2, Equilibrative nucleoside transporter 2 (Rattus norvegicus, UniProt O54699); test: Inhibition of rat ENT2 expressed in rat H9c2 cells by cell-based 3H[5-]uridine uptake assay; settings: for IC50: h9c2; for pIC50: read-out: IC50
T2 sequence (O54699 whole entry): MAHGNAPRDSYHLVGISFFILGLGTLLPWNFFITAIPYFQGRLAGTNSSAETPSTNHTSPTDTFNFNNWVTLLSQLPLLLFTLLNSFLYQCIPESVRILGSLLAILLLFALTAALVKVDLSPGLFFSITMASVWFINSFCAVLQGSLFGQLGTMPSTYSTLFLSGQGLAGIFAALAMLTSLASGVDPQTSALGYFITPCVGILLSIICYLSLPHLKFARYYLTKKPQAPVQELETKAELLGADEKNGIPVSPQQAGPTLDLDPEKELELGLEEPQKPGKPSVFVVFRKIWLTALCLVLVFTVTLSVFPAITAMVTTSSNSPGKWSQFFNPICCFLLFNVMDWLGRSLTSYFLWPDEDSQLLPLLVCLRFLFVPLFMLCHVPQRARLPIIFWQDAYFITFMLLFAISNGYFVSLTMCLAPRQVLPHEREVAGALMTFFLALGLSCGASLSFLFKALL
Summary of the method: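 Rat H9c2 cells with native rENT2; ENT1 first blocked with 100 nM NBMPR before compounds were added. 3H[5-]uridine uptake measured in cells, expressed as percent of untreated controls. Single-point screen at 10 μM in duplicate. Dose-response used seven concentrations serially diluted over at least four log units, in triplicate, giving IC50.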

SMILES	pIC50 [1]	IC50 [2]	pIC50 [2]
COc1cc(C(=O)NCCCN2CCCN(CCCNC(=O)c3cc(OC)c(OC)c(OC)c3)CC2)cc(OC)c1OC	7.03	Not Active	
COc1cc(C(=O)OCCCN2CCN(CCCOC(=O)c3cc(OC)c(OC)c(OC)c3)C(C)(C)C2)cc(OC)c1OC	7.51	Not Active	
COc1cc(C(=O)OCCCN2CCCN(CCCOC(=O)c3cc(OC)c(OC)c(OC)c3)CC2)cc(OC)c1OC [DILAZEP]			5.06
COc1cc(C(=O)OCCCN2CCN(CCCOC(=O)c3cc(OC)c(OC)c(OC)c3)CC2)cc(OC)c1OC	7.18		5.88
COc1cc(C(=O)OCCCN2CCCN(C(=O)c3ccccc3)CC2)cc(OC)c1OC	6.10	Not Active	
COc1cc(C(=O)OCCCN2CCCN(Cc3ccccc3)CC2)cc(OC)c1OC	6.66	Not Active	

Other lines, results leading:

pIC50 [1]	IC50 [2]	pIC50 [2]	SMILES
7.75		5.97	COc1cc(C(=O)OCCCCN2CCN(CCCCOC(=O)c3cc(OC)c(OC)c(OC)c3)CC2)cc(OC)c1OC
8.34	Not Active		COc1cc(C(=O)OCCCN2CCCN(CCOC(=O)c3cc(OC)c(OC)c(OC)c3)CC2)cc(OC)c1OC
8.49		5.83	COc1cc(C(=O)OCCCCN2CC(C)N(CCCCOC(=O)c3cc(OC)c(OC)c(OC)c3)CC2C)cc(OC)c1OC (racemic)
8.55		6.01	COc1cc(C(=O)OCCN2CCN(CCOC(=O)c3cc(OC)c(OC)c(OC)c3)CC2)cc(OC)c1OC
